Test results reported in ChEMBL document CHEMBL1149300, “Novel retinoic acid metabolism blocking agents endowed with multiple biological activities are efficient growth inhibitors of human breast and prostate cancer cells in vitro and a human breast tumor xenograft in nude mice” (J Med Chem, 2004).
pIC50: −log10 of the molar value. The source made the active and inactive calls. The rule behind the calls is not given here.

Tests used:
MCF7 [1] = assay: Antiproliferative effect against human MCF7 cells; assay type: functional, cell-based
Procedure, shortened: (§1)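 MCF-7 (IMEM, 5% FBS) or T47D (RPMI 1640, 10% FBS) cells, 1 × 10^4 per well, adhered ~18 h, then exposed to 0.0001-10 µM drug (ethanol) for 6 days with media and drug renewed on day 4. MTT for 2 h, formazan dissolved in DMSO, A540. Triplicate wells, 2-3 experiments; IC50 by nonlinear regression.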

Mesocricetus auratus = species: Mesocricetus auratus; assay: Inhibition of ATRA hydroxylase in Syrian golden hamster liver microsome assessed ATRA metabolism using [11.12-3H]-ATRA; assay type: microsomes
Procedure, shortened: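 Microsomes from male Syrian golden hamster liver, or from T47D cells pretreated with 1 µM ATRA. Incubation in 0.1 M phosphate buffer pH 7.4 with NADPH, MgCl2 and BSA, inhibitor in DMSO; 3 min preincubation at 37 °C, then [11,12-3H]-ATRA for 30 min at 37 °C under oxygen. Ethyl acetate extraction, reverse-phase HPLC with radiometric detection; percent polar metabolites; IC50 from dose-response curves.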

MCF7 [2] = assay: Growth inhibition of human MCF7 cells after 6 days by MTT assay; assay type: functional, cell-based; settings: MCF7, 144 h; procedure, shortened: as §1
T47D = assay: Growth inhibition of human T47D cells after 6 days by MTT assay; assay type: functional, cell-based; settings: 144 h; procedure, shortened: as §1
MDA-MB-231 = assay: Growth inhibition of human MDA-MB-231 cells up to 10 uM after 6 days by MTT assay; assay type: functional, cell-based
LNCaP = assay: Growth inhibition of human LNCaP cells after 6 days by MTT assay; assay type: functional, cell-based; settings: 144 h
Procedure, shortened: (§2)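 LNCaP cells (1 × 10^4) on poly-L-lysine-coated wells, attached 36 h; PC-3 cells (1 × 10^4), uncoated, attached 24 h; both in RPMI 1640. Treated with a concentration range of drug for 6 days, medium changed every 3 days. MTT read-out at 540 nm; IC50 by nonlinear regression from at least two experiments.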

PC-3 = assay: Growth inhibition of human PC3 cells after 6 days by MTT assay; assay type: functional, cell-based; settings: PC-3, 144 h; procedure, shortened: as §2
[3] = Displacement of [11,12-3H]ARTA from RARgamma; parameters: species or system Homo sapiens
Procedure, shortened: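 Recombinant S-Tag RARα, RARβ or RARγ fusion protein extracts (10-30 µg/mL total protein) in HEPES pH 7.9 binding buffer. Incubated with 1 nM [3H]all-trans-RA and 0-500 nM test compound for 3 h at 27 °C. Nonspecific binding measured with a 200-fold excess of unlabeled RA; IC50 from dose-response curves, at least two experiments.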

MCF7 [4] = assay: Reduction of tumor growth in MCF7 cells xenografted ovariectomized mouse at 0.033 mmol/kg, sc for 6 weeks relative to control; assay type: functional; settings: Homo sapiens
Procedure, shortened: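 Female ovariectomized nude mice received estrogen pellets. MCF-7 cells (2 × 10^6 in Matrigel) were injected sc into both flanks and grown 4-5 weeks to 200-300 mm3. Groups of n = 5 were dosed sc once daily, 6 days/week for 6 weeks, vehicle 0.3% HPC, 200 µL. Tumors were measured weekly by caliper, volume = (4/3)πr1²r2, and change was compared with vehicle controls.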

pIC50 (MCF7 [1]): 6.23 | Km (Mesocricetus auratus): 0.16 µM | pIC50 (MCF7 [2]): 6.24 | pIC50 (T47D): 8.22 | pIC50 (LNCaP): 5.00 | pIC50 (PC-3): 5.70 | pIC50 [3]: 8.00
Structure (SMILES): CC1=C(/C=C/C(C)=C/C=C/C(C)=C/C(=O)O)C(C)(C)CCC1 [TRETINOIN]
Activity (MDA-MB-231): inactive | Activity (MCF7 [4]): inactive
